Active and inactive are the calls of the source. No cut-off for these calls is given here.
Columns and labels:
[1] = tested on: Human alphaherpesvirus 3; assay: Antiviral activity against Varicella-zoster virus YS expressing thymidine kinase assessed as reduction of virus induced cytopathicity by cell based assay; format: functional, organism-based; details: Human alphaherpesvirus 3, YS
[2] = tested on: Human alphaherpesvirus 3; assay: Antiviral activity against Varicella-zoster virus strain OKA expressing thymidine kinase assessed as reduction of virus induced cytopathicity by cell based assay; format: functional; details: Human alphaherpesvirus 3, strain Oka vaccine
Summary of the method: (§1)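 Confluent cell monolayers infected with 100 CCID50 virus, or 20 PFU for plaque assays, then incubated with serial compound dilutions. Host cells listed for the non-HIV panel are HEL fibroblasts, Vero, HeLa, CRFK or MDCK. Cytopathicity is scored, or plaques counted for VZV, once infected untreated controls reach full CPE.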

[3] = tested on: Human alphaherpesvirus 3; assay: Antiviral activity against thymidine kinase-deficient Varicella-zoster virus 07/1 assessed as reduction of virus induced cytopathicity by cell based assay; format: functional, organism-based; details: Human alphaherpesvirus 3, 07/1; summary of the method: as §1
[4] = tested on: Human alphaherpesvirus 3; assay: Antiviral activity against thymidine kinase-deficient Varicella-zoster virus YS/R assessed as reduction of virus induced cytopathicity by cell based assay; format: functional, organism-based; details: Human alphaherpesvirus 3, YS/R
[5] = tested on: Human alphaherpesvirus 1; assay: Antiviral activity against Herpes simplex virus 1 strain KOS assessed as reduction of virus induced cytopathicity by cell based assay; format: functional, organism-based; details: Human alphaherpesvirus 1, KOS; summary of the method: as §1
[6] = tested on: Human alphaherpesvirus 2; assay: Antiviral activity against Herpes simplex virus 2 strain G assessed as reduction of virus induced cytopathicity by cell based assay; format: functional, organism-based; details: Human alphaherpesvirus 2, strain G; summary of the method: as §1
[7] = tested on: Human alphaherpesvirus 1; assay: Antiviral activity against thymidine kinase-deficient acyclovir-resistant Herpes simplex virus 1 strain KOS assessed as reduction of virus induced cytopathicity by cell based assay; format: functional, organism-based; details: Human alphaherpesvirus 1, KOS; summary of the method: as §1
[8] = tested on: Human betaherpesvirus 5; assay: Antiviral activity against Human cytomegalovirus Davis assessed as reduction of virus induced cytopathicity by cell based assay; format: functional, organism-based; details: Human betaherpesvirus 5, Davis; summary of the method: as §1
[9] = tested on: Vaccinia virus; assay: Antiviral activity against Vaccinia virus Lederle assessed as reduction of virus induced cytopathicity by cell based assay; format: functional, organism-based; details: Orthopoxvirus vaccinia; summary of the method: as §1
[10] = Cytotoxicity against human HEL cells assessed as alteration of cell morphology after 3 days by microscopic analysis; format: cell-based
Summary of the method: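 MCC taken as the lowest compound concentration producing microscopically detectable alteration of HEL fibroblast morphology.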

[11] = tested on: HEL; assay: Cytotoxicity against human HEL cells after 3 days by coulter counter; format: cell-based; details: 72 h
Summary of the method: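 HEL cells seeded at 5 × 10^3 cells/well and allowed to proliferate for 24 h, then exposed to a range of compound concentrations for 3 days at 37 °C. Cells counted with a Coulter counter.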

[12] = tested on: L1210; assay: Cytostatic activity against mouse L1210 cells; format: functional
[13] = tested on: FM3A; assay: Cytostatic activity against mouse FM3A cells; format: functional
[14] = tested on: CCRF-CEM; assay: Cytostatic activity against human CEM cells; format: cell-based
[15] = tested on: Human immunodeficiency virus 1; assay: Antiviral activity against Human immunodeficiency virus type1 3B infected in human CEM cells assessed as HIV-induced CEM giant cell formation after 4 days by microscopic analysis; format: functional, organism-based; details: Human immunodeficiency virus 1, 3B, CCRF-CEM, 96 h
Summary of the method: (§2)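 Human CEM cells (~3 × 10^5 cells/ml) infected with 100 CCID50/ml of HIV-1 (IIIB) or HIV-2 (ROD), then seeded into wells holding compound dilutions. After 4 days at 37 °C, HIV-induced giant cell formation is scored by microscopy.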

[16] = tested on: Human immunodeficiency virus 2; assay: Antiviral activity against Human immunodeficiency virus type 2 ROD infected in human CEM cells assessed as HIV-induced CEM giant cell formation after 4 days by microscopy; format: functional, organism-based; details: Human immunodeficiency virus 2, ISOLATE ROD, CCRF-CEM, 96 h; summary of the method: as §2
[17] = tested on: Vesicular stomatitis virus; assay: Antiviral activity against Vesicular stomatitis virus assessed as reduction of virus induced cytopathicity by cell based assay; format: functional, organism-based; summary of the method: as §1
[18] = tested on: Coxsackievirus B4; assay: Antiviral activity against Coxsackievirus B4 assessed as reduction of virus induced cytopathicity by cell based assay; format: functional, organism-based
Summary of the method: (§3)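 Confluent cell monolayers in 96-well plates (HEL, Vero, HeLa, CRFK or MDCK; the cell type per virus is not specified) infected with 100 CCID50 virus or 20 PFU and incubated with serial compound dilutions. Cytopathicity scored once it was complete in untreated infected controls.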

[19] = tested on: Respiratory syncytial virus; assay: Antiviral activity against Respiratory syncytial virus Long assessed as reduction of virus induced cytopathicity by cell based assay; format: functional, organism-based; summary of the method: as §3
[20] = tested on: Human respirovirus 3; assay: Antiviral activity against Human parainfluenza virus 3 assessed as reduction of virus induced cytopathicity by cell based assay; format: functional, organism-based; summary of the method: as §3
[21] = tested on: Mammalian orthoreovirus 1; assay: Antiviral activity against Reovirus-1 assessed as reduction of virus induced cytopathicity by cell based assay; format: functional, organism-based; summary of the method: as §3
[22] = tested on: Sindbis virus; assay: Antiviral activity against Sindbis virus assessed as reduction of virus induced cytopathicity by cell based assay; format: functional, organism-based; summary of the method: as §3
[23] = tested on: Punta Toro virus; assay: Antiviral activity against Punta Toro virus assessed as reduction of virus induced cytopathicity by cell based assay; format: functional, organism-based; summary of the method: as §3
[24] = Selectivity index, ratio CC50 for human HEL cells to EC50 for Varicella-zoster virus YS expressing thymidine kinase; format: toxicity, cell-based; details: read-out: Ratio CC50/EC50
Summary of the method: (§4)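 HEL fibroblasts seeded at 5 × 10^3 cells/well and allowed to grow 24 h. Medium with compound dilutions is then added and cells are incubated 3 days at 37 °C before Coulter counting. CC50, the concentration halving cell number relative to untreated controls, is read from plots. SI is CC50 divided by the antiviral EC50 from the CPE or plaque-reduction assay in HEL cells.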

[25] = Selectivity index, ratio CC50 for human HEL cells to EC50 for Varicella-zoster virus strain OKA expressing thymidine kinase; format: toxicity, cell-based; details: read-out: Ratio CC50/EC50; summary of the method: as §4
[26] = Selectivity index, ratio CC50 for human HEL cells to EC50 for thymidine kinase-deficient Varicella-zoster virus 07/1; format: toxicity, cell-based; details: read-out: Ratio CC50/EC50; summary of the method: as §4
[27] = Selectivity index, ratio CC50 for human HEL cells to EC50 for thymidine kinase-deficient Varicella-zoster virus YS/R; format: toxicity, cell-based; details: read-out: Ratio CC50/EC50; summary of the method: as §4
[28] = Selectivity index, ratio CC50 for human HEL cells to EC50 for Herpes simplex virus 1 strain KOS; format: toxicity, cell-based; details: read-out: Ratio CC50/EC50; summary of the method: as §4
[29] = Selectivity index, ratio CC50 for human HEL cells to EC50 for Herpes simplex virus 2 strain G; format: toxicity, cell-based; details: read-out: Ratio CC50/EC50; summary of the method: as §4
[30] = Selectivity index, ratio CC50 for human HEL cells to EC50 for thymidine kinase-deficient acyclovir-resistant Herpes simplex virus 1 strain KOS; format: toxicity, cell-based; details: read-out: Ratio CC50/EC50; summary of the method: as §4
[31] = Selectivity index, ratio CC50 for human HEL cells to EC50 for Human cytomegalovirus strain AD169; format: toxicity, cell-based; details: read-out: Ratio CC50/EC50; summary of the method: as §4
[32] = Selectivity index, ratio CC50 for human HEL cells to EC50 for Human cytomegalovirus Davis; format: toxicity, cell-based; details: read-out: Ratio CC50/EC50; summary of the method: as §4
[33] = Selectivity index, ratio CC50 for human HEL cells to EC50 for Vaccinia virus Lederle; format: toxicity, cell-based; details: read-out: Ratio CC50/EC50; summary of the method: as §4
[34] = tested on: Human betaherpesvirus 5; assay: Antiviral activity against Human cytomegalovirus strain AD169 assessed as reduction of virus induced cytopathicity by cell based assay; format: functional, organism-based; details: Human betaherpesvirus 5, AD169; summary of the method: as §1

SMILES | EC50 [1] [nM] | EC50 [2] [nM] | EC50 [3] [nM] | EC50 [4] [nM] | EC50 [5] [nM] | EC50 [6] [nM] | EC50 [7] [nM] | EC50 [8] [nM] | EC50 [9] [nM] | MCC at 72 h [10] [µM] | CC50 [11] [nM] | CC50 [12] [nM] | CC50 [13] [nM] | CC50 [14] [nM] | Activity [17] | Activity [18] | Activity [19] | Activity [20] | Activity [21] | Activity [22] | also measured
CC(CP(=O)(O)O)OCCn1cnc2c(N)ncnc21 (stereo not drawn) | 100 | 70 | 110 | 70 | 1300 | 2300 | 1700 | 900 | 27000 | 322 | 13000 | 10000 | 2700 | 20000 | inactive | inactive | inactive | inactive | inactive | inactive | EC50 [15]: 11000 nM; EC50 [16]: 9000 nM; Activity [23]: inactive; selectivity ratio [24]: 120; selectivity ratio [25]: 120; selectivity ratio [26]: 120; selectivity ratio [27]: 120; selectivity ratio [28]: 6; selectivity ratio [29]: 6; selectivity ratio [30]: 6; selectivity ratio [31]: 14; selectivity ratio [32]: 14; selectivity ratio [33]: < 1
Nc1ccn(C[C@@H](CO)OCP(=O)(O)O)c(=O)n1 [CIDOFOVIR] | – | 290 | 100 | – | 1300 | 900 | 1000 | 700 | – | > 317 | 254000 | – | – | – | – | – | – | – | – | – | selectivity ratio [24]: 880; selectivity ratio [25]: 880; selectivity ratio [26]: 880; selectivity ratio [27]: 880; selectivity ratio [28]: 322; selectivity ratio [29]: 322; selectivity ratio [30]: 322; selectivity ratio [31]: 195; selectivity ratio [32]: 195; selectivity ratio [33]: 35
Nc1ncnc2c1ncn2CCOC(Cc1ccccc1)CP(=O)(O)O (stereo not drawn) | 2900 | 2900 | 4700 | 2500 | 53000 | 86000 | 53000 | 68000 | > 265000 | > 265 | ≥ 247000 | 273000 | 90000 | 530000 | inactive | inactive | inactive | inactive | inactive | inactive | EC50 [34]: 59000 nM; Activity [23]: inactive

Source: ChEMBL document CHEMBL1806434, “Acyclic nucleoside phosphonates with a branched 2-(2-phosphonoethoxy)ethyl chain: efficient synthesis and antiviral activity” (Bioorg Med Chem, 2011)
